Measured values published in PMC12272725 (Chemical Science, 2025).
Where two headings read alike, the source gives them in different places.

Tests used:
Type in all cases: cell-based, human
A549 cells [1] = tested on: A549 cells
Outline: (§1)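 Human cells (A549 lung cancer, RPE-1 non-cancerous epithelial) were incubated with test compound for 4 h, the medium was replaced, and the cells were either irradiated or kept dark, then incubated a further 48 h. Viability was read by resazurin. Irradiation was 510 nm for 10 min (non-extended BODIPYs) or 645 nm (extended BODIPYs). IC50 was found dark and irradiated. […]. PPIX was the positive control.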

RPE-1 cells = tested on: RPE-1 cells
Outline: as §1

A549 cells [2] = experiment: Intracellular total ROS generation, DCFH trap, A549 cells; conditions: A549, 5 μM, 645 nm for 1 h
Outline: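 A549 cells were loaded with the total-ROS trap dichlorodihydrofluorescein (DCFH) and test compound, then irradiated at 645 nm for 1 h at 37 °C. The trap's fluorescence gave intracellular ROS generation. DCFH alone was the control.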

[3] = read-out: IC50 upon 645 nm irradiation, 645 nm for 1 h (9.00 J/cm2)

IC50 (A549 cells [1]; [3]): 900 ± 30 nM
SMILES: C=CC1=C(C)c2cc3[nH]c(cc4nc(cc5[nH]c(cc1n2)c(C)c5CCC(=O)O)C(CCC(=O)O)=C4C)c(C)c3C=C [PPIX]
Phototoxicity index (A549 cells [1]; 510 nm for 10 min): 220 ± 30 | Phototoxicity index (A549 cells [1]; 645 nm for 1 h): 111 ± 4 | Phototoxicity index (RPE-1 cells; 510 nm for 10 min): 350 ± 120 | Phototoxicity index (RPE-1 cells; 645 nm for 1 h): 360 ± 160 | IC50 (RPE-1 cells; read-out: IC50 in the dark, dark, Table 3 (645 nm series)): > 100000 nM | IC50 (RPE-1 cells; read-out: IC50 upon 510 nm irradiation, 510 nm for 10 min (2.44 J/cm2)): 300 ± 100 nM | IC50 (RPE-1 cells; [3]): 300 ± 100 nM | Intracellular ROS generation (A549 cells [2]): elevated above control
